ChEMBL document CHEMBL1129796, “(E)-3-[6-[[(2,6-dichlorophenyl)thio]methyl]-3-(2-phenylethoxy)-2- pyridinyl]-2-propenoic acid: a high-affinity leukotriene B4 receptor antagonist with oral antiinflammatory activity” (J Med Chem, 1996)

How the values were obtained:
Mus musculus [1] = assay: Effect on Arachidonic Acid-Induced Mouse Ear Inflammation expressed as percent inhibition of MPO at 500 ug/ear of topical administration
Mus musculus [2] = assay: Effect on Arachidonic Acid-Induced Mouse Ear Inflammation expressed as percent inhibition of MPO at 50 mg/kg of oral administration; assay type: functional
Procedure, shortened: (§1)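 Balb/c mice (20 g; N=6-10 vehicle, typically 5-6 per drug group) dosed intragastrically with compound in distilled water. Thirty minutes later, 1.0 mg arachidonic acid in 20 µL cold acetone applied to left ear. Ear thickness measured 1 h later. Left ears then harvested and MPO activity read spectrophotometrically (Bradley method). ED50 from multiple dose–response studies (4–5 doses) by linear regression.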

Mus musculus [3] = assay: Dose required to inhibit 50% of arachidonic acid-induced inflammation after topical administration obtained from dose-response curves; assay type: functional
Mus musculus [4] = assay: Dose required to inhibit 50% of arachidonic acid-induced inflammation after oral administration obtained from dose-response curves; assay type: functional
Procedure, shortened: as §1

[5] = biological target: Leukotriene B4 receptor 1 (Homo sapiens, UniProt Q15722); assay: Inhibition of [3H]LTB4 binding to human neutrophils
Chain of Leukotriene B4 receptor 1 (Q15722 whole entry): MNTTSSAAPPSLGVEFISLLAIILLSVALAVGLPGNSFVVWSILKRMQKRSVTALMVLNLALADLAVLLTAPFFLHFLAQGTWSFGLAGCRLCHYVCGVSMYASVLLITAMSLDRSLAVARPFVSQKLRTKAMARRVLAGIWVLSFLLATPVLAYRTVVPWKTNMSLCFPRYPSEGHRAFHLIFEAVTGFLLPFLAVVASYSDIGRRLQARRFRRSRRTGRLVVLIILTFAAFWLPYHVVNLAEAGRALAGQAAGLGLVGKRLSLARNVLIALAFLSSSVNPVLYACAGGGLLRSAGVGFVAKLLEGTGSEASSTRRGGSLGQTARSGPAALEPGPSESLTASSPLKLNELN
Procedure, shortened: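 Intact human PMNs (10^6; >90% neutrophils, >95% viable) incubated with 0.2 nM [3H]LTB4 for 20 min at 0 °C in Hanks balanced salt solution with 0.1% ovalbumin. Compound tested at 0.1 nM–10 µM; nonspecific binding defined with 1 µM unlabeled LTB4. Bound ligand separated by filtration and counted by scintillation. Duplicate curves of 5–8 concentrations, at least two assays.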

Mus musculus [6] = assay: Effect on Arachidonic Acid-Induced Mouse Ear Inflammation expressed as percent inhibition of MPO at 25 mg/kg of oral administration; assay type: functional
Procedure, shortened: as §1

Mus musculus [7] = assay: Effect on Arachidonic Acid-Induced Mouse Ear Inflammation expressed as percent inhibition of MPO at 1000 ug/ear of topical administration; assay type: functional
[8] = biological target: T1, Polyunsaturated fatty acid 5-lipoxygenase (Rattus norvegicus, UniProt P12527); assay: Concentration required to inhibit RBL-1 supernatant 5-lipoxygenase
T1 sequence (P12527 whole entry): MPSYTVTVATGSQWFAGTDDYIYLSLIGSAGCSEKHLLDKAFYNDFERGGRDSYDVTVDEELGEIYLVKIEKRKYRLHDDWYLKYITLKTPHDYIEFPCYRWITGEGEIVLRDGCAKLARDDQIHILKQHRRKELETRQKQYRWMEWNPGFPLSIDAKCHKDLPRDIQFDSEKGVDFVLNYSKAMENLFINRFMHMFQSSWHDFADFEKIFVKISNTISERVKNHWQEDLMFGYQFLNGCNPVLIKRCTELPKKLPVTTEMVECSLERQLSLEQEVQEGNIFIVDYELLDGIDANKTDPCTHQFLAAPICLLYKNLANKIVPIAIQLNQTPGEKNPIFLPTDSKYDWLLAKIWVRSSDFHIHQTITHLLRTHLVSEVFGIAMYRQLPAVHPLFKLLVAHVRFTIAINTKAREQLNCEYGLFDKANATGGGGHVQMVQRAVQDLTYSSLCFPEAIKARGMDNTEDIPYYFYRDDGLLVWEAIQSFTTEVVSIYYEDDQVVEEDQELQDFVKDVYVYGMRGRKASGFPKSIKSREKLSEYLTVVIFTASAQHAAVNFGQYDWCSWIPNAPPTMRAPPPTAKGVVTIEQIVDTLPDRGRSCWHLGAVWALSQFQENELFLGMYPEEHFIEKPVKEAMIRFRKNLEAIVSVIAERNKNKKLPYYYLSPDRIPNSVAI

[9] = biological target: Cysteinyl leukotriene receptor 1 (Homo sapiens, UniProt Q9Y271); assay: Inhibitory concentration LTB4 with [3H]LTD4 in LTD4 receptor binding assay
Chain of Cysteinyl leukotriene receptor 1 (Q9Y271 whole entry, looked up): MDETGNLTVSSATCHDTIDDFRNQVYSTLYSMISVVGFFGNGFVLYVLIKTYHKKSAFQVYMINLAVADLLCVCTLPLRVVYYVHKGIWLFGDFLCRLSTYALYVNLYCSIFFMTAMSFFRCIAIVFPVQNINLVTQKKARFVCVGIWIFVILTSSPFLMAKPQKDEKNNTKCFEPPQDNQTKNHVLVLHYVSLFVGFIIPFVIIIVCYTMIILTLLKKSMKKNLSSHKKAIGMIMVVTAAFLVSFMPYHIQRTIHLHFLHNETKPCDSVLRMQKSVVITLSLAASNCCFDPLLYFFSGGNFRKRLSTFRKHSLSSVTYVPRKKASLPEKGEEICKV

Mus musculus [10] = assay: Effect on Arachidonic Acid-Induced Mouse Ear Inflammation expressed as percent inhibition of MPO at 50 ug/ear of topical administration; assay type: functional
Homo sapiens = organism: Homo sapiens; assay: Concentration required to block LTB4 induced degranulation in human PMNs; assay type: functional
Procedure, shortened: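 Washed human PMNs (10^6, isolated by Ficoll-Hypaque, dextran sedimentation, hypotonic lysis) in 1 mL Earls balanced salt solution with 20 mM HEPES, 0.1% ovalbumin. Preincubated 10 min with 5 µg/mL cytochalasin B, then compound or vehicle 5 min at 37 °C, then 100 nM LTB4 for 3 min. Supernatant MPO measured kinetically at 460 nm (o-dianisidine/H2O2, pH 6.0). Four curves of 5–7 concentrations; mean IC50 ± SEM.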

Row | Structure (SMILES) | inhibition in vivo at 50 mg/kg (Mus musculus [2]) | ED50 (Mus musculus [3]) | ED50 (Mus musculus [4]) | Ki [5] | also measured
1 | COc1ccc(CCCCCCCCOc2ccc(C[S+]([O-])c3cccc(N)c3)nc2/C=C/C(=O)O)cc1 (stereo not drawn) | 0% | 350 ug ear-1 | – | – | Inhibition (Mus musculus [1]): 55%
2 | O=C(O)/C=C/c1nc(CSc2c(Cl)cccc2Cl)ccc1OCCc1ccc(F)cc1 | – | – | 14.1 mg/kg | 1.5 nM | inhibition in vivo at 25 mg/kg (Mus musculus [6]): 75%
3 | O=C(O)/C=C/c1nc(CSc2c(Cl)cccc2Cl)ccc1OCc1ccc(F)cc1 | – | – | – | 12 nM | –
4 | COc1ccc(CCCCCCCCOc2ccc(CSCc3cccc(C(=O)O)c3)nc2/C=C/C(=O)O)cc1 | 0% | 390 ug ear-1 | – | – | Inhibition (Mus musculus [1]): 69%
5 | COc1ccc(CCCCOc2ccc(CSc3c(Cl)cccc3Cl)nc2/C=C/C(=O)O)cc1 | 54% | – | 57.6 mg/kg | 1.5 nM | Inhibition (Mus musculus [7]): 82%
6 | O=C(O)/C=C/c1nc(CSc2c(Cl)cccc2Cl)ccc1OCCc1ccc(Cl)cc1 | – | – | – | 1.3 nM | –
7 | COc1ccc(CCCCOc2ccc(CSc3ccccc3)nc2/C=C/C(=O)O)cc1 | 26% | – | – | 2.8 nM | Inhibition (Mus musculus [7]): 49%
8 | COc1ccc(CCOc2ccc(CSc3c(Cl)cccc3Cl)nc2/C=C/C(=O)O)cc1 | – | – | – | 1.2 nM | –
9 | O=C(O)/C=C/c1nc(CSc2c(Cl)cccc2Cl)ccc1OCCCc1ccccc1 | – | – | – | 1.4 nM | –
10 | O=C(O)/C=C/c1nc(CSc2c(Cl)cccc2Cl)ccc1OCCc1ccccc1 [TICOLUBANT] | – | 8 ug ear-1 | 14.8 mg/kg | 0.78 nM | IC50 [8]: 8.2 µM; IC50 [9]: 16.8 µM; Inhibition (Mus musculus [10]): 83%; IC50 (Homo sapiens): 53 nM; inhibition in vivo at 25 mg/kg (Mus musculus [6]): 70%
